Bioassay records deposited in PubChem by The Scripps Research Institute Molecular Screening Center.
TCR-CD3 inh = human TCR-CD3 binding inhibition; TAMRA-labeled TCR probe fluorescence, biochemical; inhibition, % at 9.4 µM; 0.37% of 360,000 active; in the data active = inhibition above about 19%;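 note: recombinant mutant TCR 2C K166C tagged with TAMRA read by polarization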
HTRA1 inhibitor = HTRA1 (human) protease inhibition. recombinant HTRA1, FP-rhodamine activity-based probe, fluorescence polarization. inhibition, % at 5.96 µM. 0.5% of 340,000 active. AID 504803; in the data active = inhibition above about 36%
mABHD4 FP = inhibits mouse alpha/beta hydrolase domain 4; inhibition, % at 8.92 µM; purified mABHD4, FP-Rh probe fluorescence polarization; 0.54% of 370,000 active; Q8VD66;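 active = inhibition exceeding the mean over every tested compound plus 3 SD, cut at about 30% in these data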
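Assay system: mABHD4 protein; medium: HEPES pH 7.0, NaCl, Pluronic buffer; dosing: 8.92 µM, single dose; schedule: 45 min + 60 min at 25 °C; signal: FP readout, ex 525 nm / em 598 nm; read-out: normalized percent inhibition of probe labeling; repeats: single replicate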
SIAE inh = human SIAE inhibition, primary screen; SIAE FP-Rh probe binding, fluorescence polarization; Q9HAT2; AID 1053197; inhibition, % at 9.66 µM; 0.69% of 370,000 active;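 active = inhibition above a cutoff: mean of compounds within the control limits plus 3 SD of those, cut at about 17% in these data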
Target sequence (Q9HAT2 whole entry, looked up): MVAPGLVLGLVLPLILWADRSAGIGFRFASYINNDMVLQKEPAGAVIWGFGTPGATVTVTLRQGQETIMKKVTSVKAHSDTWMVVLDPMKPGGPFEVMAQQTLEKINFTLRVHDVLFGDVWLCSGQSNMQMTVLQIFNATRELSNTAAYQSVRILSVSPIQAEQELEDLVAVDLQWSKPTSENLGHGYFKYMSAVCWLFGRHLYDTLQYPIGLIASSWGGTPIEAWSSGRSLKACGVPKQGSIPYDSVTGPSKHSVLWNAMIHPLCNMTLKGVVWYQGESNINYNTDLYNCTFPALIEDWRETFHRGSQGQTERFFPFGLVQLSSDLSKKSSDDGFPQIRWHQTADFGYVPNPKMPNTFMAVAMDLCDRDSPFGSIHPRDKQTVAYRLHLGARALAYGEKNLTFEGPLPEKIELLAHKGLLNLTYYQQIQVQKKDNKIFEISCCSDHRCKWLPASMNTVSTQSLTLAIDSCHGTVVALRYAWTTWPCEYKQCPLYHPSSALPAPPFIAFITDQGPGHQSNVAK
PRMT1 FP inh = PRMT1 (human) inhibition, primary screen. recombinant PRMT1, activity-based probe fluorescence polarization. inhibition, % at 2.79 µM. 1.3% of 370,000 active;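 active = inhibition above about 21% made by adding two undisclosed values, limit read from the data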
Numbers stand for hits; n = inactive; x = no result given. The list is not random: actives were taken first. Their share in the collection is about 2.5%.

SMILES	TCR-CD3 inh	HTRA1 inhibitor	mABHD4 FP	SIAE inh	PRMT1 FP inh
N#CCSc1nc2ccccc2c(=O)n1CCCC(=O)NCc1ccco1	n	n	n	n	n
COc1ccc(-c2coc3cc(OC(C)=O)ccc3c2=S)cc1	n	n	n	n	22.2
Cc1cccc(C)c1-n1nnnc1C1(C)CCC(=O)N1CCCN1CCOCC1 (stereo not given)	n	x	n	n	n
CCCCCCCCCCCC1=C(O)C(=O)C=C(O)C1=O	x	43	x	x	x
COc1ccccc1NC(=S)N1CCN(C(=O)C2CCCO2)CC1 (stereo not given)	n	n	n	n	n
COc1ccc(-c2cn(-c3ccccc3)c(=S)[nH]2)cc1OC	n	n	n	n	23.2
CCN1CCN(Cc2ccc(NC(=O)c3cc(NC(=O)c4cc(-c5ccc(OC)cc5)n[nH]4)cc(OC)c3)cc2C(F)(F)F)CC1	28	n	n	n	n
CC(=O)NC1=C(C#N)C(c2ccccc2)c2c(ccc3ccccc23)O1 (stereo not given)	n	n	n	n	n
CCOC(=O)N1CCN(S(=O)(=O)c2ccc(C(=O)NNc3nc4cc(C)cc(C)c4s3)cc2)CC1	x	50	x	x	x
O=C1CC(NCc2ccc(F)cc2)C(=O)N1c1ccccc1 (stereo not given)	n	n	n	n	22
CC(C)(C)NC(=O)c1ccccc1-c1nc2ccccc2s1	n	n	n	n	24
COc1ccc(C(NC(=O)c2cccnc2)c2cc(Cl)c3cccnc3c2O)cc1OC (stereo not given)	n	45	n	n	n
CCCCN(C)c1nc(-c2ccco2)c2c(c1C#N)CC(C)(C)OC2	n	n	n	n	21
S=C(NNc1ccnc2cc(Cl)ccc12)Nc1ccc(Cl)cc1Cl	n	n	n	19	n
CCN1C=CC2=C(C#N)C(N)C(C#N)(C#N)C(c3ccccc3C(F)(F)F)C2C1 (stereo not given)	n	n	n	n	22
CCOc1ccccc1NC(=O)NNC(=O)COc1cccc(C)c1C	n	n	n	n	n
CCn1cc(C(=O)Nc2ncccc2O)c(=O)c2cc(F)c(N3CCN(C(=O)c4ccco4)CC3)cc21	20	n	n	n	n
COc1cc(NC(=O)Cn2cnc(S(=O)(=O)N3CCC(C)CC3)c2)cc(OC)c1OC	n	n	n	n	n
Cc1[nH]c2ccccc2c1C(=O)C(C)OC(=O)c1ccc(NC(=O)CC#N)cc1 (stereo not given)	n	n	n	n	n
Cc1ccc(NC(=O)CN(C)C(=O)C2CC(=O)N(Cc3ccccc3)C2)cc1 (stereo not given)	n	n	n	n	n
COc1ccccc1NC(=S)OCCN1CCCC12CCC(c1ccccc1)CC2 (stereo not given)	x	x	n	n	22
O=C(O)C1Nc2c(C(=O)N3CCOCC3)cccc2C2C=CCC12 (stereo not given)	x	n	x	x	x
N#CC1=C(N)C2=CCCC[C@H]2[C@H](c2ccc(Br)cc2)C1(C#N)C#N	x	n	x	x	x
O=C(CCc1nc2ccccc2c(=O)[nH]1)N1CCN(S(=O)(=O)c2cccc(F)c2)CC1	n	n	n	n	n
O=C(CSc1cccc[n+]1[O-])Nc1cc2c(cc1Cl)C(=O)c1ccccc1C2=O	n	n	n	n	23
SMILES	TCR-CD3 inh	HTRA1 inhibitor	mABHD4 FP	SIAE inh	PRMT1 FP inh
CC(=O)Nc1ccc(NC(=S)NC(=O)/C=C/c2ccco2)cc1	n	n	n	n	21
N#C/C(=C/c1cn(-c2ccccc2)nc1-c1cccc(S(=O)(=O)N2CCOCC2)c1)C(=O)NCc1ccco1	n	n	n	n	23
Cc1ccc(-c2cc(-c3ccccc3)c3c(N)c(S(C)(=O)=O)sc3n2)cc1	n	n	n	n	n
Cc1ccc(C(=O)N2CCC[C@@H]2C(=O)N2CCC[C@H]2C(=O)NCc2ccccc2)cc1C	n	x	n	n	n
COC(=O)c1ccc(NCc2cc(O)ccc2O)cc1O	n	n	n	n	23
O=[N+]([O-])c1c(Nc2ccc(O)cc2)cc(Cl)c2nonc12	n	n	n	n	77
CC(=O)c1c[nH]c(C(=O)NCc2ccccc2Cl)c1	n	n	n	n	n
COc1ccccc1/C=C/C=N/n1c(-c2ccc(C)cc2)n[nH]c1=S	n	n	n	n	22
O=C1NC(Cc2ccccc2)C(=O)N1Cc1ccccc1 (stereo not given)	n	n	n	n	n
CCC1(C)Cc2ccccc2/C(=C/C(=O)N2CCCCC2)N1 (stereo not given)	n	n	n	n	22
COc1ccc(NC(=S)NNC(=S)Nc2cccc(C(F)(F)F)c2)cc1	n	n	n	31	n
C=CCOc1ccccc1C(=O)/C=C1/C(=O)Nc2ccccc21	n	n	n	n	23
